Experiments:
[1] = system: Rattus norvegicus; assay: Plasma concentration after 6 hr of peroral administration at 100 mg/kg was determined in rats; format: functional, organism-based; set-up: dose 100 mg/kg
How it was run: (§1)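 Rats received 100 mg/kg orally by gavage. Blood was drawn from a lateral tail vein at the set times, and plasma was separated by centrifugation. Proteins were precipitated with methanol, and compound was quantified by HPLC with UV detection at its absorbance maximum. Values are the average of two determinations ± range.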

[2] = system: Rattus norvegicus; assay: Plasma concentration after 3h of peroral administration at 100 mg/kg was determined in rats; format: functional, organism-based; set-up: dose 100 mg/kg; how it was run: as §1
[3] = system: Rattus norvegicus; assay: Percentage inhibition of leukotriene biosynthesis in rat peritoneal anaphylaxis model at 100 mg/kg; format: functional
How it was run: (§2)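 Rats were primed ip with rabbit antibody to bovine serum albumin and challenged ip with BSA 3 h later. Inhibitors were given orally by gavage 1 h before challenge. Rats were killed 15 min after challenge, and peritoneal fluid leukotrienes were measured by radioimmunoassay. ED50 is given with 95% confidence limits. Percent inhibition at a fixed dose is the mean ± SEM (n = 8).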

[4] = system: Rattus norvegicus; assay: Plasma concentration after 1 hr of peroral administration at 100 mg/kg was determined in rats; format: functional, organism-based; set-up: dose 100 mg/kg; how it was run: as §1
[5] = target: T1, Polyunsaturated fatty acid 5-lipoxygenase (Rattus norvegicus, UniProt P12527); assay: In vitro inhibition of 5-lipoxygenase in RBL-1 cells; format: cell-based
T1 sequence (P12527 whole entry): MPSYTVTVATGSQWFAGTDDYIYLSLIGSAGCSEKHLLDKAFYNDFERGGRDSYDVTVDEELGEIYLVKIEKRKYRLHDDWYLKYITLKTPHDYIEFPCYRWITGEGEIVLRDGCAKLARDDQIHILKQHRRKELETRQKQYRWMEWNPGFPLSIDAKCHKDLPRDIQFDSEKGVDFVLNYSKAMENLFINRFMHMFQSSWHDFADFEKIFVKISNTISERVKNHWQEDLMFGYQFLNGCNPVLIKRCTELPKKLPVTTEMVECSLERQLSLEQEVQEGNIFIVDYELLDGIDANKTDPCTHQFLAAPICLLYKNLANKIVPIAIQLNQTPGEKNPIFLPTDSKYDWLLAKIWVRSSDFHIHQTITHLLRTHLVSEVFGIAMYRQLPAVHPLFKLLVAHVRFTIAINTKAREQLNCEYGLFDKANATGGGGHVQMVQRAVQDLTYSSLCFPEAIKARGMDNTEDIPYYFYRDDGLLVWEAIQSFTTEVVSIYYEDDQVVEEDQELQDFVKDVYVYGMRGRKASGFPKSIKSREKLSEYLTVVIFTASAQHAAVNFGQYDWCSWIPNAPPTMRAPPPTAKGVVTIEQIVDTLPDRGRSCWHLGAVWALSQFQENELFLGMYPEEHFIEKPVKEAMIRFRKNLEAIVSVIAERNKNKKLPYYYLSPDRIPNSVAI
How it was run: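 The enzyme was 5-lipoxygenase in the 2000g supernatant of RBL-1 cell homogenate. IC50 is reported with 95% confidence limits.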

[6] = species on record: Rattus norvegicus; assay: Effective dosage to inhibit leukotriene biosynthesis in rat peritoneal anaphylaxis model; format: functional; how it was run: as §2

Row | Compound | Plasma concentration [1] [µM] | Plasma concentration [2] [µM] | inhibition in vivo at 100 mg/kg [3] [%] | Plasma concentration [4] [µM] | IC50 [5] [nM] | ED50 [6] [mg/kg]
1 | CCCCOc1ccc(C(C)C(=O)N(C)O)cc1 (stereo not drawn) | 3.2 | 7.3 | 62 | 58 | 780 | 
2 | CCCCOc1ccc(C(C)N(O)C(C)=O)cc1 (stereo not drawn) | 13 | 71 |  | 92 | 790 | 17
3 | CC(=O)N(O)C(C)c1ccc(CC(C)C)cc1 (stereo not drawn) | 5 | 10 |  | 21 | 420 | 24
4 | CC(C(=O)N(C)O)c1ccc(OCc2ccccc2)cc1 (stereo not drawn) | 3.8 | 5.8 |  | 8 |  | 40
5 | CC(=O)N(O)C(C)c1ccc2ccccc2c1 (stereo not drawn) | 33 | 26 |  | 91 | 540 | 19
6 | CC(C(=O)N(C)O)c1ccc2ccccc2c1 (stereo not drawn) | 1.4 | 13 |  | 37 | 590 | 
7 | CC(C)Cc1ccc(C(C)C(=O)N(C)O)cc1 (stereo not drawn) | < 9 | < 9 | 65 | < 9 | 290 | 
8 | CC(=O)N(O)C(C)c1ccc(OCc2ccccc2)cc1 (stereo not drawn) | 95 | 140 |  | 110 | 370 | 8

From ChEMBL document CHEMBL1123959, “Orally active hydroxamic acid inhibitors of leukotriene biosynthesis” (J Med Chem, 1988)
